From ChEMBL document CHEMBL1121524, “Studies of hypolipidemic agents. 1. Synthesis and hypolipidemic activities of alkoxycinnamic acid derivatives” (1980)

Tests used:
Format in all cases: functional
Rattus norvegicus [1] = species on record: Rattus norvegicus; test: tested for the hypolipidemic activity, expressed as percent decrease in Triglyceride in rat, at dosage of 75.8 mg for 7 days by Ryan and Rasho method
How it was run: (§1)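 Male Sprague-Dawley rats, 4 weeks old, kept on CE-2 chow for at least 1 week, then grouped (generally five per group). Compound was mixed into CE-2 powder and fed ad libitum for the stated period; controls received plain CE-2 powder. Diet level is given as mg/100 g (mg%), about equal to mg/kg/day. Total serum triglyceride was measured by the Ryan and Rasho method and reported as percent depression versus control group mean. Significance was p < 0.05.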

Rattus norvegicus [2] = species on record: Rattus norvegicus; test: Tested for the hypolipidemic activity, expressed as percent decrease in serum cholesterol in rat, at dosage of 75.8 mg for 7 days by Zak et al method
How it was run: as §1, with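 “cholesterol” for “triglyceride”, “Zak et al.” for “Ryan and Rasho”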

Rattus norvegicus [3] = species on record: Rattus norvegicus; test: Tested for the hypolipidemic activity, expressed as percent decrease in Triglyceride in rat, at dosage of 100 mg for 5 days by Ryan and Rasho method; how it was run: as §1
Rattus norvegicus [4] = species on record: Rattus norvegicus; test: Tested for the hypolipidemic activity, expressed as percent decrease in serum cholesterol in rat, at dosage of 100 mg for 5 days by Zak et al method
How it was run: as §1, with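 “cholesterol” for “triglyceride”, “Zak et al.” for “Ryan and Rasho”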

Rattus norvegicus [5] = species on record: Rattus norvegicus; test: Hypolipidemic activity expressed as percentage decrease in triglyceride in rat, at dosage of 50 mg for 7 days; how it was run: as §1
Rattus norvegicus [6] = species on record: Rattus norvegicus; test: tested for the hypolipidemic activity, expressed as percent decrease in Triglyceride in rat, at dosage of 20 mg for 7 days by Ryan and Rasho method; how it was run: as §1
Rattus norvegicus [7] = species on record: Rattus norvegicus; test: tested for the hypolipidemic activity, expressed as percent decrease in serum cholesterol in rat, at dosage of 10 mg for 7 days by Zak et al method
How it was run: as §1, with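 “cholesterol” for “triglyceride”, “Zak et al.” for “Ryan and Rasho”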

Rattus norvegicus [8] = species on record: Rattus norvegicus; test: tested for the hypolipidemic activity, expressed as percent decrease in Triglyceride in rat, at dosage of 10 mg for 7 days by Ryan and Rasho method; how it was run: as §1
Rattus norvegicus [9] = species on record: Rattus norvegicus; test: Tested for the hypolipidemic activity, expressed as percent decrease in serum cholesterol in rat, at dosage of 20 mg for 7 days by Zak et al method
How it was run: as §1, with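 “cholesterol” for “triglyceride”, “Zak et al.” for “Ryan and Rasho”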

Rattus norvegicus [10] = species on record: Rattus norvegicus; test: Tested for the hypolipidemic activity, expressed as percent decrease in serum cholesterol in rat, at dosage of 50 mg for 7 days
How it was run: as §1, with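 “cholesterol” for “triglyceride”, “Zak et al.” for “Ryan and Rasho”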

Rattus norvegicus [11] = species on record: Rattus norvegicus; test: Tested for the hypolipidemic activity, expressed as percent decrease in Triglyceride in rat, at dosage of 30 mg for 7 days by Ryan and Rasho method; how it was run: as §1
Rattus norvegicus [12] = species on record: Rattus norvegicus; test: Tested for the hypolipidemic activity, expressed as percent decrease in serum cholesterol in rat, at dosage of 30 mg for 7 days by Zak et al method
How it was run: as §1, with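 “cholesterol” for “triglyceride”, “Zak et al.” for “Ryan and Rasho”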

## CCCCCCCCCCCCCCCC(=O)OCC(O)COC(=O)/C(C)=C/c1ccc(OCCCCCCCCCCCCCC)cc1 (configuration not stated)
Rattus norvegicus [1]
  Decrease: -19%
Rattus norvegicus [2]
  Decrease: 3%

## C=C(C)C(=O)OCCOC(=O)/C=C/c1ccc(OCCCCCCC/C=C/CCCCCCCCC)cc1
Rattus norvegicus [3]
  Decrease: 21%
Rattus norvegicus [4]
  Decrease: -13%

## CCCCCCCCCCCCOc1ccc(/C=C(\C)C(=O)O)cc1
Rattus norvegicus [5]
  Decrease: 31%
Rattus norvegicus [6]
  Decrease: 32%
Rattus norvegicus [7]
  Decrease: 14%
Rattus norvegicus [8]
  Decrease: 13%
Rattus norvegicus [9]
  Decrease: 7%
Rattus norvegicus [10]
  Decrease: 17%

## C=CCOc1ccc(/C=C/C(=O)O)cc1
Rattus norvegicus [11]
  Decrease: -16%
Rattus norvegicus [12]
  Decrease: 0%
